Results as given in PubChem BioAssay AID485348 (The Scripps Research Institute Molecular Screening Center, 2010).
Active and inactive are the calls of the source.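 The calls were made as follows: active = inhibition above 25%, the campaign hit cutoff; inactive = the rest.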

Molecular target: Nuclear receptor subfamily 5 group A member 2 (Homo sapiens) (UniProt O00482)
Test: LRH-1 reporter luminescence decrease – cell-based, 3X%INH, LRH-1 inverse agonist project (AID 485348)
Conditions: HEK293T LRH-1 Cyp19-luciferase reporter, 20 h, at 5 µM, stronger effect = higher value
Outline: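 Material: HEK293T cells cotransfected with full-length LRH-1 (pSport6) and Cyp19-aromatase luciferase reporter / Times: 20 h compound exposure after 4 h rest / Detection: luciferase luminescence / Benchmarks: DMSO vehicle-treated wells as reference / Repeats: triplicate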

Nuclear receptor subfamily 5 group A member 2 (Homo sapiens), sequence (O00482 whole entry, looked up): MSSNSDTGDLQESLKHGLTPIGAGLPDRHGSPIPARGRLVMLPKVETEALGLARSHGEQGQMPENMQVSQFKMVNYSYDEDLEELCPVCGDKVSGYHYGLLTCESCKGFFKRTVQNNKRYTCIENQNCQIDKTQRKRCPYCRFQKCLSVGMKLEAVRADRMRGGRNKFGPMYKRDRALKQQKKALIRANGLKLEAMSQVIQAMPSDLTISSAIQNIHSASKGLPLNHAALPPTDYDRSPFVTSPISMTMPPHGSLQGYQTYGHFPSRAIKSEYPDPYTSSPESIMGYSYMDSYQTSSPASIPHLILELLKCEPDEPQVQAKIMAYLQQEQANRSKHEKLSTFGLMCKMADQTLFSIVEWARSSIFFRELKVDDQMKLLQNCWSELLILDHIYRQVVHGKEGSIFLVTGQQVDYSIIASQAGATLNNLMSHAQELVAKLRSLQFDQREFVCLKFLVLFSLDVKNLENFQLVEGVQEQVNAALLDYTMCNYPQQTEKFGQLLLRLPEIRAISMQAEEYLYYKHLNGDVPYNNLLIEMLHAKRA

inhibition | SMILES
1.7% (inactive) | COc1ccc(N2CCN(c3cc(=O)n(C4CCCCC4)c(=O)[nH]3)CC2)cc1
42% | O=c1cc(N2CCN(c3cccc(Cl)c3Cl)CC2)[nH]c(=O)n1C1CCCCC1
14.3% (inactive) | O=c1cc(N2CCc3ccccc32)[nH]c(=O)n1C1CCCCC1
30.3% | O=c1cc(N2CCN(Cc3ccc(Cl)cc3)CC2)[nH]c(=O)n1C1CCCCC1
2.7% (inactive) | O=c1cc(N2CCN(c3nccc4occc34)CC2)[nH]c(=O)n1C1CCCCC1
29.7% | C=CCn1c(N2CCN(c3cccc(C(F)(F)F)c3)CC2)cc(=O)n(C2CCCCC2)c1=O
36.7% | C=CCn1c(=O)cc(N2CCN(c3cccc(C(F)(F)F)c3)CC2)[nH]c1=O
5.3% (inactive) | CCN1CCN(c2cc(=O)n(C3CCCCC3)c(=O)[nH]2)CC1
2% (inactive) | N#CCn1c(N2CCN(c3cccc(C(F)(F)F)c3)CC2)cc(=O)n(C2CCCCC2)c1=O
45% | O=c1cc(N2CCN(c3cccc(Cl)n3)CC2)[nH]c(=O)n1C1CCCCC1
0% (inactive) | O=c1cc(N2CCN(c3cccc(Cl)c3)CC2)[nH]c(=O)[nH]1
2.3% (inactive) | CCn1c(=O)cc(N2CCN(c3ccc(F)cc3)CC2)[nH]c1=O
20% (inactive) | O=c1cc(N2CCN(c3cc(Cl)cc(Cl)c3)CC2)[nH]c(=O)n1C1CCCCC1
22.7% (inactive) | O=c1cc(N2CCN(c3ccccc3)CC2)[nH]c(=O)n1Cc1ccc(F)cc1
0.3% (inactive) | O=C(c1ccccc1)N1CCN(c2cc(=O)n(C3CCCCC3)c(=O)[nH]2)CC1
5.7% (inactive) | CC1CCN(c2cc(=O)n(Cc3ccc(F)cc3)c(=O)[nH]2)CC1
21.3% (inactive) | O=c1cc(N2CCN(c3cccc(C(F)(F)F)c3)CC2)n(Cc2ccccc2)c(=O)n1C1CCCCC1
36% | O=c1cc(N2CCN(c3ccccn3)CC2)[nH]c(=O)n1C1CCCCC1
0% (inactive) | O=c1cc(N2CCN(c3ccc(C(F)(F)F)cc3)CC2)[nH]c(=O)n1C1CCCCC1
10% (inactive) | CC1CCN(c2cc(=O)n(C3CCCCC3)c(=O)[nH]2)CC1

inhibition | SMILES
32% | O=c1cc(N2CCN(c3ccccc3)CC2)[nH]c(=O)n1C1CCCCC1
38.3% | Cc1cc(C)cc(N2CCN(c3cc(=O)n(C4CCCCC4)c(=O)[nH]3)CC2)c1
2.3% (inactive) | O=c1cc(N2CCC(Cc3ccccc3)CC2)[nH]c(=O)n1C1CCCCC1
-30% (inactive) | C=CCN1CCN(c2cc(=O)n(C3CCCCC3)c(=O)[nH]2)CC1
11% (inactive) | O=C(c1ccco1)N1CCN(c2cc(=O)n(C3CCCCC3)c(=O)[nH]2)CC1
11.3% (inactive) | O=c1cc(N2CCN(c3ncccc3C(F)(F)F)CC2)[nH]c(=O)n1C1CCCCC1
40.7% | Cn1c(=O)cc(N2CCN(c3cccc(Cl)c3)CC2)[nH]c1=O
16% (inactive) | CCOC(=O)N1CCN(c2cc(=O)n(C3CCCCC3)c(=O)[nH]2)CC1
3% (inactive) | O=c1cc(N2CCN(c3cccc(C(F)(F)F)c3)CC2)[nH]c(=O)n1Cc1ccccc1
36.7% | O=c1cc(N2CCN(c3cccc(F)c3)CC2)[nH]c(=O)n1C1CCCCC1
17% (inactive) | O=c1cc(N2CCN(c3cccc(Br)c3)CC2)[nH]c(=O)n1C1CCCCC1
3.7% (inactive) | CCn1c(=O)cc(N2CCN(c3ccccc3)CC2)[nH]c1=O
14% (inactive) | Cn1c(=O)cc(N2CCN(c3ccc(F)cc3)CC2)[nH]c1=O
20.3% (inactive) | O=c1cc(N2CCCCC2)[nH]c(=O)n1C1CCCCC1
3.3% (inactive) | O=c1cc(N2CCN(c3cccc(C(F)(F)F)n3)CC2)[nH]c(=O)n1C1CCCCC1
9.7% (inactive) | CCn1c(=O)cc(N2CCN(Cc3ccccc3)CC2)[nH]c1=O
35.3% | O=c1cc(N2CCN(C3CCCCC3)CC2)[nH]c(=O)n1C1CCCCC1
45% | CCn1c(=O)cc(N2CCN(c3cccc(Cl)c3)CC2)[nH]c1=O
4% (inactive) | O=c1cc(N2CCN(C(c3ccccc3)c3ccccc3)CC2)[nH]c(=O)n1C1CCCCC1
13.3% (inactive) | O=c1cc(N2CCN(CCN3CCOCC3)CC2)[nH]c(=O)n1C1CCCCC1

inhibition | SMILES
32.3% | Cc1ccc(C)n1CCN1CCN(c2cc(=O)n(C3CCCCC3)c(=O)[nH]2)CC1
52.3% | O=c1cc(N2CCN(c3cccc(Cl)c3)CC2)[nH]c(=O)n1C1CCCCC1
42% | O=c1cc(N2CCN(c3nc(-c4ccccc4)ns3)CC2)[nH]c(=O)n1C1CCCCC1
3.3% (inactive) | O=c1cc(N2CCN(c3ccc(F)cc3F)CC2)[nH]c(=O)n1C1CCCCC1
5.3% (inactive) | O=c1cc(N2CCOCC2)[nH]c(=O)n1C1CCCCC1
17.7% (inactive) | O=c1cc(N2CCN(c3cccc(C(F)(F)F)c3)CC2)[nH]c(=O)n1-c1ccccc1
3.3% (inactive) | CCn1c(=O)cc(N2CCN(C(=O)c3ccco3)CC2)[nH]c1=O
16.7% (inactive) | O=c1cc(N2CCN(Cc3ccc4c(c3)OCO4)CC2)[nH]c(=O)n1C1CCCCC1
18% (inactive) | COC(=O)C1CCN(c2cc(=O)n(C3CCCCC3)c(=O)[nH]2)CC1
17.7% (inactive) | O=c1cc(N2CCN(c3ncccc3Cl)CC2)[nH]c(=O)n1C1CCCCC1
34.7% | O=c1cc(N2CCN(c3ccnc4cc(Cl)ccc34)CC2)[nH]c(=O)n1C1CCCCC1
33.3% | CC(C)Cn1c(=O)cc(N2CCN(c3cccc(C(F)(F)F)c3)CC2)[nH]c1=O
16.3% (inactive) | Cc1ccc(Cl)cc1N1CCN(c2cc(=O)n(C3CCCCC3)c(=O)[nH]2)CC1
45.7% | O=c1cc(N2CCN(c3cccc(C(F)(F)F)c3)CC2)[nH]c(=O)n1C1CCCCC1
16% (inactive) | O=c1cc(N2CCN(c3ccccc3C(F)(F)F)CC2)[nH]c(=O)n1C1CCCCC1
20.3% (inactive) | O=c1cc(N2CCN(c3cc(C(F)(F)F)ccn3)CC2)[nH]c(=O)n1C1CCCCC1
39.3% | CCn1c(=O)cc(N2CCN(c3cccc(C(F)(F)F)c3)CC2)[nH]c1=O
8.7% (inactive) | O=c1cc(N2CCCC2)[nH]c(=O)n1C1CCCCC1
16% (inactive) | O=c1cc(N2CCN(c3ccccc3Cl)CC2)[nH]c(=O)n1C1CCCCC1
1.3% (inactive) | O=c1cc(N2CCN(c3ccc(F)cc3)CC2)[nH]c(=O)n1C1CCCCC1
